Calls of active or inactive are those of the source. The calls are words filed in the database; no cut-off is given here.
Columns and labels:
[1] = molecular target: T1, Monoacylglycerol lipase ABHD6 (Homo sapiens, UniProt Q9BV23); test: Inhibition of recombinant human ABHD6 expressed in HEK293 cells by AmplifuTM red dye based fluorescence assay; format: cell-based
T1 sequence (Q9BV23 whole entry): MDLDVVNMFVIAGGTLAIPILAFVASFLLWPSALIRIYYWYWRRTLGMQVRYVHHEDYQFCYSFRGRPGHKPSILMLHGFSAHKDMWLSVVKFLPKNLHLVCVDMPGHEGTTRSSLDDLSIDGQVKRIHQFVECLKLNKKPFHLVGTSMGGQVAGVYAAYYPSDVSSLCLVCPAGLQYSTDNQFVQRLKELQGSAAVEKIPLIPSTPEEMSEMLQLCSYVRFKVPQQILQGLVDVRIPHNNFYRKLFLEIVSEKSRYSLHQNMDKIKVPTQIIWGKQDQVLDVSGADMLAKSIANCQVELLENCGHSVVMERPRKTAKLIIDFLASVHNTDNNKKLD
Outline: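 Membranes from transiently transfected HEK293T cells expressing human ABHD6, 40 μg mL-1 final protein. Real-time coupled fluorescence assay with natural substrate 2-AG (25 μM). Glycerol released is detected via glycerol kinase, glycerol-3-phosphate oxidase and HRP (0.2 U mL-1 each), 0.125 mM ATP and 10 μM Amplifu Red. Assay contains 5% DMSO and 0.5% acetonitrile. pIC50 ± SEM.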

[2] = molecular target: T2, Diacylglycerol lipase-alpha (Mus musculus) (UniProt Q6WQJ1); test: Inhibition of MB064 labelling of DAGLalpha in mouse brain homogenates at 10 uM pretreated for 30 mins followed by MB064 addition and measured after 20 mins by activity based protein profiling assay relative to control; format: tissue-based
T2 sequence (whole entry): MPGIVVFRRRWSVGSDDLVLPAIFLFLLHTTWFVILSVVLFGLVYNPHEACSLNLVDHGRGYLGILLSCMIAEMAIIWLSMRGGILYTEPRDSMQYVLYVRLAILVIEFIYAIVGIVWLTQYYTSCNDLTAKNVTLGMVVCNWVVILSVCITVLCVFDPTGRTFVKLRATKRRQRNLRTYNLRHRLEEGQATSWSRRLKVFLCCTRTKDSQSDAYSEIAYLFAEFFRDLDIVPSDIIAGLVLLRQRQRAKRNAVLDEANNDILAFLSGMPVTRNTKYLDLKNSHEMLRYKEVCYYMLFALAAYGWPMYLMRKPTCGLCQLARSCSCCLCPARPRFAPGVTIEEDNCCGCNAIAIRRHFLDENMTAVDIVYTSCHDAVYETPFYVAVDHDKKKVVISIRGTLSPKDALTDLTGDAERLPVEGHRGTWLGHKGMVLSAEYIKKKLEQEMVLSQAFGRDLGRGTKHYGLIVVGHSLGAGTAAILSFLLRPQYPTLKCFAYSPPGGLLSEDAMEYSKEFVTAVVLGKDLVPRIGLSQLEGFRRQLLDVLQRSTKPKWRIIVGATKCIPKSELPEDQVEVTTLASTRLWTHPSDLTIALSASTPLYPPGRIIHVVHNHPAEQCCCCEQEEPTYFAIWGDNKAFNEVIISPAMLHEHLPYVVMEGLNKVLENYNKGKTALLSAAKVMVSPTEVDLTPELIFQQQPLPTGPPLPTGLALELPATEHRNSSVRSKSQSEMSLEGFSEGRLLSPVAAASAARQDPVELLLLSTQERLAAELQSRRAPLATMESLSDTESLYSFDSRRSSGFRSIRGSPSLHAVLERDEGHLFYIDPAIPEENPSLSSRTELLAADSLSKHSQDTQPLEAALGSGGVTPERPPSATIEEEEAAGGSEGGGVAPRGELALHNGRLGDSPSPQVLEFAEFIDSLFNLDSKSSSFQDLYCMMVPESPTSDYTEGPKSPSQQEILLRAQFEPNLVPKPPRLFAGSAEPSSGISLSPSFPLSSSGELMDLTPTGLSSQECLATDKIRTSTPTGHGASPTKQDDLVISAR
Outline: (§1)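 Mouse brain membrane proteome preincubated 30 min with inhibitor (10 μM), then labelled with MB064 probe (0.25 μM, 20 min). Readout by gel-based competitive ABPP. Band intensities corrected for protein loading per lane from Coomassie staining. Means ± SEM, n = 3.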

[3] = molecular target: T3, Monoacylglycerol lipase ABHD6 (Mus musculus) (UniProt Q8R2Y0); test: Inhibition of MB064 labelling of ABHD6 in mouse brain homogenates at 10 uM pretreated for 30 mins followed by MB064 addition and measured after 20 mins by activity based protein profiling assay relative to control; format: tissue-based; outline: as §1
T3 sequence (whole entry): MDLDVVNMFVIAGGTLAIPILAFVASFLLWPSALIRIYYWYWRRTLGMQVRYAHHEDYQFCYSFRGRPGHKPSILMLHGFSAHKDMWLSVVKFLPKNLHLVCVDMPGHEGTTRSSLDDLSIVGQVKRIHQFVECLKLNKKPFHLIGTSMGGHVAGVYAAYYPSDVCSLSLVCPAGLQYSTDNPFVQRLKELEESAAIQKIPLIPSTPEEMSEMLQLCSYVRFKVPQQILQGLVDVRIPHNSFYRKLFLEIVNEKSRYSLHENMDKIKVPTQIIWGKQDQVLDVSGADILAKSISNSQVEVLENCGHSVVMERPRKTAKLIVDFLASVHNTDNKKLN

[4] = molecular target: T4, Triacylglycerol hydrolase DDHD2 (Mus musculus) (UniProt Q80Y98); test: Inhibition of MB064 labelling of DDHD2 in mouse brain homogenates at 10 uM pretreated for 30 mins followed by MB064 addition and measured after 20 mins by activity based protein profiling assay; format: tissue-based; outline: as §1
T4 sequence (whole entry): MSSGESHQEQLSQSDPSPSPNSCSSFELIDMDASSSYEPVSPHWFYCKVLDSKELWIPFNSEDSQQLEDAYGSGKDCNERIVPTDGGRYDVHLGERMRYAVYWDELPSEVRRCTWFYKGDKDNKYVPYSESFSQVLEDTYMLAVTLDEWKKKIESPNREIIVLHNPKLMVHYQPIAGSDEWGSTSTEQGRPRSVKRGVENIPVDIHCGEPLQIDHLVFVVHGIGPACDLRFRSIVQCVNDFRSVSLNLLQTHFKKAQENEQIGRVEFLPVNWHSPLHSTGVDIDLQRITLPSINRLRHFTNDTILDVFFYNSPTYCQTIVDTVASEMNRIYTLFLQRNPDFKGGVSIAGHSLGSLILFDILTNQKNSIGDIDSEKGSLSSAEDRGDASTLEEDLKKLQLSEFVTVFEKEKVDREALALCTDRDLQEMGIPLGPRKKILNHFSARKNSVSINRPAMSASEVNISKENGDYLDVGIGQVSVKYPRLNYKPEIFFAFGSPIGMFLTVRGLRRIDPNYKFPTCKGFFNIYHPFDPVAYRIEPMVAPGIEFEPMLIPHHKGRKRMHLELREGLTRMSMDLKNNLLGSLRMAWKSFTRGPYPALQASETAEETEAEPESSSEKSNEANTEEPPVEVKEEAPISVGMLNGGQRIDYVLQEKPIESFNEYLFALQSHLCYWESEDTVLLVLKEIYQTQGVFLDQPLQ

SMILES | IC50 [1] | inhibition [2] | inhibition [3] | inhibition [4]
O=C(N1CCC=C[C@@H]1COCc1ccccc1)n1cc(-c2ccc(Br)cc2)nn1 | 15.8 nM | 93% | 94% | Active
O=C(N1CCC=C[C@@H]1COCc1ccccc1)n1cc(-c2ccc(Oc3ccccc3)cc2)nn1 | 6.31 nM | 93% | 86% | Active
O=C(N1CCC=C[C@@H]1COCc1ccccc1)n1cc(-c2ccc([N+](=O)[O-])cc2)nn1 | 31.6 nM | 95% | 93% | Active
O=C(N1CCCC[C@@H]1COCc1ccccc1)n1cc(-c2ccc(-c3ccccc3)cc2)nn1 | 3.16 nM | 96% | 96% | Active
O=C(N1C[C@@H](O)C=C[C@@H]1COCc1ccccc1)n1cc(-c2ccc(-c3ccccc3)cc2)nn1 | 10 nM | 85% | 95% | Active
O=C(N1CCC=C[C@@H]1COCc1ccccc1)n1cc(-c2ccccc2)nn1 | 158 nM | 89% | 89% | Active
O=C(N1CCC=C[C@@H]1COCc1ccccc1)n1cc(-c2ccc(-c3ccccc3)cc2)nn1 | 12.6 nM | 94% | 96% | Active

— ChEMBL document CHEMBL4261499, “Chiral disubstituted piperidinyl ureas: a class of dual diacylglycerol lipase-α and ABHD6 inhibitors” (Medchemcomm, 2017)
